Experimental data: ChEMBL document CHEMBL3244396, “Synthesis and antileukemic activity of 5-substituted 2,3-dihydro-6,7-bis(hydroxymethyl)-1H-pyrrolizine diesters” (J Med Chem, 1977)

How the values were obtained:
P388 [1] = assay: Antitumor activity against mouse P388 cells allografted in male CDF1 mouse assessed as disease cures by measuring 30-days host survival at 6.25 mg/kg, ip administered daily for 9 days as saline with Tween-80 solution starting 24 hrs after tumor inoculation relative to control; type: functional; conditions: route intraperitoneal
Outline: (§1)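 P388 ascitic cell inoculum given ip to CDF1 mice of the sex in each line. Nine daily ip doses in saline with Tween-80 as vehicle, starting 24 h after inoculation. Median survival time expressed as %T/C (>125 significant); "cure" defined as 30-day survival.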

P388 [2] = assay: Antitumor activity against mouse P388 cells allografted in male CDF1 mouse assessed as change in body weight at 6.25 mg/kg, ip administered daily for 9 days as saline with Tween-80 solution starting 24 hrs after tumor inoculation; type: functional; conditions: route intraperitoneal
Outline: (§2)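 Ascitic fluid carrying P388 cells was inoculated ip. Compound was given ip in nine daily doses, starting 24 h after inoculation, in Klucel (hydroxypropylcellulose) suspension or in saline with Tween-80. Body-weight difference (treated minus control) was recorded on day 5. Survival was scored as %T/C of median survival time, and 30-day survival counted as cure.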

P388 [3] = assay: Antitumor activity against mouse P388 cells allografted in female CDF1 mouse assessed as change in body weight at 400 mg/kg, ip administered daily for 9 days as saline with Tween-80 solution starting 24 hrs after tumor inoculation; type: functional; conditions: route intraperitoneal; outline: as §2
Mus musculus [4] = assay: Toxicity in female CDF1 mouse allografted with mouse P388 cells assessed as animal survival at 200 mg/kg, ip administered daily for 9 days as saline with Tween-80 solution starting 24 hrs after tumor inoculation; type: organism-based; parameters: dose 200 mg/kg, route intraperitoneal; conditions: in vivo
Outline: (§3)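 P-388 leukemia ascitic fluid implanted ip. Compound dosed ip in saline with Tween-80 vehicle, once daily for nine doses from 24 h after tumor inoculation. Acute toxicity scored as toxicity-day survivors per group. Survival was followed up to 30 days, with 30-day survival counted as "cure". Follows NCI screening protocols.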

Mus musculus [5] = assay: Toxicity in male CDF1 mouse allografted with mouse P388 cells assessed as animal survival at 25 mg/kg, ip administered daily for 9 days as saline with Tween-80 solution starting 24 hrs after tumor inoculation; type: organism-based; parameters: dose 25 mg/kg, route intraperitoneal; conditions: in vivo; outline: as §3
Mus musculus [6] = assay: Toxicity in female CDF1 mouse allografted with mouse P388 cells assessed as animal survival at 400 mg/kg, ip administered daily for 9 days as saline with Tween-80 solution starting 24 hrs after tumor inoculation; type: organism-based; parameters: dose 400 mg/kg, route intraperitoneal; conditions: in vivo; outline: as §3
Mus musculus [7] = assay: Toxicity in male CDF1 mouse allografted with mouse P388 cells assessed as animal survival at 12.5 mg/kg, ip administered daily for 9 days as saline with Tween-80 solution starting 24 hrs after tumor inoculation; type: organism-based; parameters: dose 12.5 mg/kg, route intraperitoneal; conditions: in vivo; outline: as §3
P388 [8] = assay: Antitumor activity against mouse P388 cells allografted in female CDF1 mouse assessed as change in body weight at 12.5 mg/kg, ip administered daily for 9 days as saline with Tween-80 solution starting 24 hrs after tumor inoculation; type: functional; conditions: route intraperitoneal; outline: as §2
P388 [9] = assay: Antitumor activity against mouse P388 cells allografted in female CDF1 mouse assessed as change in body weight at 25 mg/kg, ip administered daily for 9 days as saline with Tween-80 solution starting 24 hrs after tumor inoculation; type: functional; conditions: route intraperitoneal; outline: as §2
P388 [10] = assay: Antitumor activity against mouse P388 cells allografted in female CDF1 mouse assessed as change in body weight at 100 mg/kg, ip administered daily for 9 days as saline with Tween-80 solution starting 24 hrs after tumor inoculation; type: functional; conditions: route intraperitoneal; outline: as §2
P388 [11] = assay: Antitumor activity against mouse P388 cells allografted in female CDF1 mouse assessed as change in body weight at 6.25 mg/kg, ip administered daily for 9 days as saline with Tween-80 solution starting 24 hrs after tumor inoculation; type: functional; conditions: route intraperitoneal; outline: as §2
P388 [12] = assay: Antitumor activity against mouse P388 cells allografted in male CDF1 mouse assessed as change in body weight at 50 mg/kg, ip administered daily for 9 days as saline with Tween-80 solution starting 24 hrs after tumor inoculation; type: functional; conditions: route intraperitoneal; outline: as §2
Mus musculus [13] = assay: Toxicity in female CDF1 mouse allografted with mouse P388 cells assessed as animal survival at 12.5 mg/kg, ip administered daily for 9 days as saline with Tween-80 solution starting 24 hrs after tumor inoculation; type: organism-based; parameters: dose 12.5 mg/kg, route intraperitoneal; conditions: in vivo; outline: as §3
Mus musculus [14] = assay: Toxicity in male CDF1 mouse allografted with mouse P388 cells assessed as animal survival at 6.25 mg/kg, ip administered daily for 9 days as saline with Tween-80 solution starting 24 hrs after tumor inoculation; type: organism-based; parameters: dose 6.25 mg/kg, route intraperitoneal; conditions: in vivo; outline: as §3
P388 [15] = assay: Antitumor activity against mouse P388 cells allografted in female CDF1 mouse assessed as disease cures by measuring 30-days host survival at 12.5 mg/kg, ip administered daily for 9 days as saline with Tween-80 solution starting 24 hrs after tumor inoculation relative to control; type: functional; conditions: route intraperitoneal; outline: as §1
Mus musculus [16] = assay: Toxicity in female CDF1 mouse allografted with mouse P388 cells assessed as animal survival at 25 mg/kg, ip administered daily for 9 days as saline with Tween-80 solution starting 24 hrs after tumor inoculation; type: organism-based; parameters: dose 25 mg/kg, route intraperitoneal; conditions: in vivo; outline: as §3
P388 [17] = assay: Antitumor activity against mouse P388 cells allografted in female CDF1 mouse assessed as change in body weight at 50 mg/kg, ip administered daily for 9 days as saline with Tween-80 solution starting 24 hrs after tumor inoculation; type: functional; conditions: route intraperitoneal; outline: as §2
P388 [18] = assay: Antitumor activity against mouse P388 cells allografted in male CDF1 mouse assessed as change in body weight at 12.5 mg/kg, ip administered daily for 9 days as saline with Tween-80 solution starting 24 hrs after tumor inoculation; type: functional; conditions: route intraperitoneal; outline: as §2
P388 [19] = assay: Antitumor activity against mouse P388 cells allografted in male CDF1 mouse assessed as change in body weight at 25 mg/kg, ip administered daily for 9 days as saline with Tween-80 solution starting 24 hrs after tumor inoculation; type: functional; conditions: route intraperitoneal; outline: as §2
P388 [20] = assay: Antitumor activity against mouse P388 cells allografted in female CDF1 mouse assessed as disease cures by measuring 30-days host survival at 25 mg/kg, ip administered daily for 9 days as saline with Tween-80 solution starting 24 hrs after tumor inoculation relative to control; type: functional; conditions: route intraperitoneal; outline: as §1
P388 [21] = assay: Antitumor activity against mouse P388 cells allografted in female CDF1 mouse assessed as disease cures by measuring 30-days host survival at 6.25 mg/kg, ip administered daily for 9 days as saline with Tween-80 solution starting 24 hrs after tumor inoculation relative to control; type: functional; conditions: route intraperitoneal; outline: as §1
P388 [22] = assay: Antitumor activity against mouse P388 cells allografted in male CDF1 mouse assessed as disease cures by measuring 30-days host survival at 12.5 mg/kg, ip administered daily for 9 days as saline with Tween-80 solution starting 24 hrs after tumor inoculation relative to control; type: functional; conditions: route intraperitoneal; outline: as §1
Mus musculus [23] = assay: Toxicity in female CDF1 mouse allografted with mouse P388 cells assessed as animal survival at 6.25 mg/kg, ip administered daily for 9 days as saline with Tween-80 solution starting 24 hrs after tumor inoculation; type: organism-based; parameters: dose 6.25 mg/kg, route intraperitoneal; conditions: in vivo; outline: as §3
P388 [24] = assay: Antitumor activity against mouse P388 cells allografted in male CDF1 mouse assessed as disease cures by measuring 30-days host survival at 25 mg/kg, ip administered daily for 9 days as saline with Tween-80 solution starting 24 hrs after tumor inoculation relative to control; type: functional; conditions: route intraperitoneal; outline: as §1
P388 [25] = assay: Antitumor activity against mouse P388 cells allografted in female CDF1 mouse assessed as change in body weight at 200 mg/kg, ip administered daily for 9 days as saline with Tween-80 solution starting 24 hrs after tumor inoculation; type: functional; conditions: route intraperitoneal; outline: as §2

CCNC(=O)OCc1c(COC(=O)NCC)c(-c2ccc(Cl)c(Cl)c2)n2c1CCC2
T/C (P388 [1]): 168%
Activity (P388 [2]): -2.1 g
Activity (P388 [3]): -1.4 g
Activity (Mus musculus [4]): Toxic
Activity (Mus musculus [5]): Non-toxic
Activity (Mus musculus [6]): Toxic
Activity (Mus musculus [7]): Non-toxic
Activity (P388 [8]): -1.8 g
Activity (P388 [9]): -2.4 g
Activity (P388 [10]): -3 g
Activity (P388 [11]): -1.8 g
Activity (P388 [12]): -8 g
Activity (Mus musculus [13]): Non-toxic
Activity (Mus musculus [14]): Non-toxic
T/C (P388 [15]): 170%
Activity (Mus musculus [16]): Non-toxic
Activity (P388 [17]): -4.4 g
Activity (P388 [18]): -2.5 g
Activity (P388 [19]): -4.4 g
T/C (P388 [20]): 103%
T/C (P388 [21]): 154%
T/C (P388 [22]): 168%
Activity (Mus musculus [23]): Non-toxic
T/C (P388 [24]): 165%
Activity (P388 [25]): -1.4 g
